Structures are written as SMILES.

The nature of data set [1]: Cytotoxicity against human TZM-bl cells at 10 uM after 48 hrs by MTT assay. The data set is classed as cell-based. A general note: Tetrazolium assays rely on reduction of a dye to a coloured formazan, in cell work by metabolically active cells.
The test system of data set [2] is Human immunodeficiency virus. As to the kind of experiment: Antiviral activity against HIV infected in human TZM-bl cells at 10 uM after 48 hrs by measuring luciferase activity by luminometer analysis. The data set is classed as functional. The settings on record: Human immunodeficiency virus 1, TZM-bl. The method, boiled down: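 TZM-bl cells seeded at 10⁴ cells/well; samples (from DMSO stocks) added next day, then pseudotyped HIV; final DMSO 2%. Incubated 48 h at 37 °C in humidified CO₂. Steady-glow luciferase substrate added, lysis 20 min in dark, luminescence read. AZT and MK-0518 as positive controls; expressed as percent inhibition.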

Data set [3] deals with Tobacco mosaic virus. As to the kind of experiment: In vitro antiviral activity against TMV at 500 ug/ml. Format: functional.
For data set [4], the system named is Tobacco mosaic virus. As to the kind of experiment: In vivo antiviral activity against TMV assessed as inactivation effect at 500 ug/ml. The data set is classed as functional.
The test system of data set [5] is Tobacco mosaic virus. As to the kind of experiment: In vivo antiviral activity against TMV assessed as curative effect at 500 ug/ml. Format: functional.
Data set [6] relates to Tobacco mosaic virus. As to the kind of experiment: In vivo antiviral activity against TMV assessed as protection effect at 500 ug/ml. The data set is classed as functional.

As to `COC(=O)c1c(C(F)(F)F)nn(-c2ccccc2)c(=O)c1O`, the Activity result in data set [1] is on record as “Non-toxic”; in the data set on Tobacco mosaic virus [4], 18.9%; in the data set on Tobacco mosaic virus [5], 10.7%; in the data set with Tobacco mosaic virus [6], 11.4%. Moreover, in data set [2], the inhibition (commonly the change of the read-out against control, counted positive when it falls) at 10 µM is -0.75%. For the same compound, the inhibition at 500 µg/mL in the data set on Tobacco mosaic virus [3] amounted to 15.5%.

As to `O=c1c(O)cc(C(F)(F)F)nn1-c1ccccc1`, the Activity result in data set [1] is recorded as “Non-toxic”; in the data set with Tobacco mosaic virus [4], 0%; in the data set on Tobacco mosaic virus [5], 14.8%; with Tobacco mosaic virus [6] it was 7.6%. Also, the inhibition at 10 µM in data set [2] turned out to be 6.33%. The inhibition at 500 µg/mL in the data set on Tobacco mosaic virus [3] amounted to 0%.

Take `COC(=O)c1c(C(F)(F)F)nn(-c2ccccc2)c(=O)c1OC`: the Activity result in data set [1] was “Non-toxic”; with Tobacco mosaic virus [4], 16.5%; with Tobacco mosaic virus [5], 12.5%; in the data set with Tobacco mosaic virus [6] it was 19.2%. Besides, the inhibition at 10 µM in data set [2] was determined as 5.9%. For the same compound, the inhibition at 500 µg/mL with Tobacco mosaic virus [3] was 20%.

For `O=C(NCc1ccc(F)cc1)c1c(C(F)(F)F)nn(-c2ccccc2)c(=O)c1O`, the Activity entry in data set [1] is given as “Non-toxic”; in the data set on Tobacco mosaic virus [4] it was 36.7%; with Tobacco mosaic virus [5], 30.2%; with Tobacco mosaic virus [6], 32.6%. The inhibition at 10 µM in data set [2] worked out at 27.9%. The inhibition at 500 µg/mL in the data set with Tobacco mosaic virus [3] turned out to be 38.5%.

For `COC(=O)c1c(C(F)(F)F)nn(-c2ccc(F)cc2)c(=O)c1O`, the Activity result in data set [1] is recorded as “Non-toxic”. The inhibition at 10 µM in data set [2] worked out at 1.3%.

`O=c1c(O)cc(C(F)(F)F)nn1-c1ccc(F)cc1`: the Activity result in data set [1] is on record as “Non-toxic”. The inhibition at 10 µM in data set [2] is -11.6%.

Turning to `COC(=O)c1c(C(F)(F)F)nn(-c2ccc(F)cc2)c(=O)c1OC`, the Activity result in data set [1] is listed as “Non-toxic”; in the data set with Tobacco mosaic virus [4], 7.5%; in the data set with Tobacco mosaic virus [5] it was 18.6%; with Tobacco mosaic virus [6], 11.7%. Besides, in data set [2], the inhibition at 10 µM was determined as 7.34%. For the same compound, in the data set with Tobacco mosaic virus [3], the inhibition at 500 µg/mL was 22.5%.

`O=C(NCc1ccc(F)cc1)c1c(C(F)(F)F)nn(-c2ccc(F)cc2)c(=O)c1O`: the Activity result in data set [1] was “Non-toxic”; in the data set on Tobacco mosaic virus [4], 10.3%; with Tobacco mosaic virus [5], 17.4%; with Tobacco mosaic virus [6], 15.6%. Moreover, the inhibition at 10 µM in data set [2] was determined as 19.5%. Further, the inhibition at 500 µg/mL in the data set with Tobacco mosaic virus [3] was found to be 18.6%.

As to `O=C(NCc1ccc(F)cc1)c1c(C(F)(F)F)nn(-c2ccc(F)cc2)c(=O)c1NCc1ccc(F)cc1`, the Activity result in data set [1] is given as “Non-toxic”; in the data set on Tobacco mosaic virus [4], 30.2%; in the data set on Tobacco mosaic virus [5], 34%; with Tobacco mosaic virus [6] it was 31.3%. In addition, in data set [2], the inhibition at 10 µM was 19.5%. The inhibition at 500 µg/mL in the data set with Tobacco mosaic virus [3] was determined as 28.5%.

Regarding `COC(=O)c1c(C(F)(F)F)nn(Cc2ccc(F)cc2)c(=O)c1OC`, the Activity result in data set [1] is listed as “Non-toxic”; with Tobacco mosaic virus [4], 11.2%; in the data set on Tobacco mosaic virus [5], 10.3%; in the data set on Tobacco mosaic virus [6], 20.2%. For the same compound, the inhibition at 10 µM in data set [2] was 13.9%. Besides, the inhibition at 500 µg/mL with Tobacco mosaic virus [3] was found to be 27.5%.

Take `O=C(NCc1ccc(F)cc1)c1c(C(F)(F)F)nn(Cc2ccc(F)cc2)c(=O)c1O`: the Activity result was “Non-toxic” in data set [1], 21.4% in the data set on Tobacco mosaic virus [4], 21.7% with Tobacco mosaic virus [5] and 28.3% with Tobacco mosaic virus [6]. Besides, the inhibition at 10 µM in data set [2] came out at 29.3%. In addition, in the data set on Tobacco mosaic virus [3], the inhibition at 500 µg/mL is 30%.

Turning to `COC(=O)c1c(C(F)(F)F)nn(Cc2ccccn2)c(=O)c1O`, the Activity result is “Non-toxic” in data set [1], 18.3% with Tobacco mosaic virus [4], 9.3% with Tobacco mosaic virus [5] and 16.7% with Tobacco mosaic virus [6]. Further, the inhibition at 10 µM in data set [2] was 5.41%. Further, in the data set on Tobacco mosaic virus [3], the inhibition at 500 µg/mL amounted to 21.3%.

Regarding `COC(=O)c1c(C(F)(F)F)nn(Cc2ccccn2)c(=O)c1OC`, the Activity result in data set [1] is on record as “Non-toxic”; with Tobacco mosaic virus [4], 0%; in the data set with Tobacco mosaic virus [5], 0%; in the data set with Tobacco mosaic virus [6], 15.2%. Also, the inhibition at 10 µM in data set [2] came to 20.2%. Besides, in the data set with Tobacco mosaic virus [3], the inhibition at 500 µg/mL came to 0%.

As to `O=C(NCc1ccc(F)cc1)c1c(C(F)(F)F)nn(Cc2ccccn2)c(=O)c1O`, the Activity entry in data set [1] is listed as “Non-toxic”; in the data set on Tobacco mosaic virus [4], 5.2%; with Tobacco mosaic virus [5], 7.6%; in the data set with Tobacco mosaic virus [6], 18.6%. The inhibition at 10 µM in data set [2] turned out to be 2.99%. In addition, the inhibition at 500 µg/mL in the data set with Tobacco mosaic virus [3] was 10%.

With `COC(=O)c1c(C(F)(F)F)nn(Cc2cccnc2)c(=O)c1OC`, the Activity result in data set [1] is on record as “Non-toxic”. Moreover, the inhibition at 10 µM in data set [2] worked out at 19.5%.

Regarding `O=C(NCc1ccc(F)cc1)c1c(C(F)(F)F)nn(Cc2cccnc2)c(=O)c1O`, the Activity result in data set [1] is on record as “Non-toxic”; in the data set on Tobacco mosaic virus [4], 18.2%; in the data set with Tobacco mosaic virus [5], 12.8%; with Tobacco mosaic virus [6] it was 18.9%. The inhibition at 10 µM in data set [2] turned out to be 7.31%. Further, the inhibition at 500 µg/mL in the data set on Tobacco mosaic virus [3] worked out at 7.5%.

As for `COC(=O)c1c(C(F)(F)F)nn(CC2CCCO2)c(=O)c1OC` (configuration not stated), the Activity entry is “Non-toxic” in data set [1], 19.7% with Tobacco mosaic virus [4], 0% in the data set on Tobacco mosaic virus [5] and 10.3% in the data set with Tobacco mosaic virus [6]. Also, the inhibition at 10 µM in data set [2] came out at 9.3%. In the data set on Tobacco mosaic virus [3], the inhibition at 500 µg/mL was 13.6%.

Turning to `O=C(NCc1ccc(F)cc1)c1c(C(F)(F)F)nn(CC2CCCO2)c(=O)c1O` (configuration not stated), the Activity entry in data set [1] is “Non-toxic”; with Tobacco mosaic virus [4], 13.2%; with Tobacco mosaic virus [5], 0%; in the data set with Tobacco mosaic virus [6] it was 0%. Further, in data set [2], the inhibition at 10 µM was -3.02%. Further, the inhibition at 500 µg/mL with Tobacco mosaic virus [3] was found to be 0%.

As to `COC(=O)c1c(C(F)(F)F)nn(Cc2ccco2)c(=O)c1OC`, the Activity result in data set [1] is “Non-toxic”; in the data set on Tobacco mosaic virus [4], 0%; in the data set on Tobacco mosaic virus [5] it was 7.2%; with Tobacco mosaic virus [6], 0%. Besides, in data set [2], the inhibition at 10 µM is -3.39%. For the same compound, in the data set with Tobacco mosaic virus [3], the inhibition at 500 µg/mL came out at 8.5%.

For the compound `O=C(NCc1ccc(F)cc1)c1c(C(F)(F)F)nn(Cc2ccco2)c(=O)c1O`, in data set [1], the Activity entry was “Non-toxic”. Moreover, the inhibition at 10 µM in data set [2] turned out to be 13%.

As to `COC(=O)c1c(C(F)(F)F)nn(Cc2cccs2)c(=O)c1OC`, the Activity result in data set [1] is given as “Non-toxic”; in the data set on Tobacco mosaic virus [4] it was 15.1%; in the data set with Tobacco mosaic virus [5], 19.5%; with Tobacco mosaic virus [6] it was 10%. Further, the inhibition at 10 µM in data set [2] worked out at 37%. The inhibition at 500 µg/mL in the data set on Tobacco mosaic virus [3] worked out at 12.4%.

On to `O=C(NCc1ccc(F)cc1)c1c(C(F)(F)F)nn(Cc2cccs2)c(=O)c1O`, for which the Activity entry in data set [1] is reported as “Non-toxic”; with Tobacco mosaic virus [4] it was 0%; with Tobacco mosaic virus [5] it was 14.2%; in the data set with Tobacco mosaic virus [6], 0%. Besides, the inhibition at 10 µM in data set [2] was -7.5%. Further, in the data set on Tobacco mosaic virus [3], the inhibition at 500 µg/mL came out at 0%.

Turning to `Cc1nnc(C(=O)NC(C)(C)c2nc(C(=O)NCc3ccc(F)cc3)c(O)c(=O)n2C)o1` [RALTEGRAVIR POTASSIUM], the inhibition at 10 µM in data set [2] was determined as 95.1%.

As for `NC(=O)c1ncn([C@@H]2O[C@H](CO)[C@@H](O)[C@H]2O)n1` [RIBAVIRIN], in the data set on Tobacco mosaic virus [3], the inhibition at 500 µg/mL came out at 38.5%. The Activity in the data set with Tobacco mosaic virus [4] is 34.2%; in the data set with Tobacco mosaic virus [5], 32.7%; with Tobacco mosaic virus [6] it was 39.6%.

Turning to `Cc1cn([C@H]2C[C@H](N=[N+]=[N-])[C@@H](CO)O2)c(=O)[nH]c1=O` [ZIDOVUDINE], in data set [2], the inhibition at 10 µM is 100%.

These data come from ChEMBL document CHEMBL2040826, “Design, synthesis and antiviral activity of novel pyridazines” (Eur J Med Chem, 2012).
